Series [1] in a line: Antitumor activity against human MDA231 cells after 24 to 48 hrs by MTT assay. The class given is functional, cell-based. To be noted: MDA-MB-231. The procedure, abridged:
(§1)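 MTT read-out. Cells grown at 37 °C in DMEM with 10 mM glucose, 10% fetal calf serum, penicillin/streptomycin and 2 mmol/L glutamine. Seeded at 10^5 cells per well and left 24 h to attach, then compound added over a range of concentrations and cells grown 24 or 48 h. MTT at 1 mg/mL for 2 h at 37 °C in the dark, formazan dissolved in DMSO, OD read at 550 nm. Values are % of vehicle control (0.5% DMSO); IC50 by linear and polynomial regression; triplicate.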
For orientation: Tetrazolium assays rely on reduction of a dye to a coloured formazan, in cell work by metabolically active cells.

The next series concerns COLO 205. As to the kind of experiment: Antitumor activity against human COLO205 cells after 24 to 48 hrs by MTT assay. It is filed as functional, cell-based. The procedure, abridged:
as §1

A further series deals with H9c2. Briefly: Cardiotoxicity in rat H9c2 cells at 1 uM measured up to 120 hrs by MTT assay. The class given is toxicity, cell-based. To be noted: h9c2, 120 h. Summed up: (§2)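 Rat H9C2 cardiomyoblasts, passages 4–10, grown at 37 °C in DMEM with FBS, glutamine and penicillin/streptomycin. Plated at 2000 cells/well in quadruplicate and given compound at 1 μM for the indicated times. MTT reagent added for 2 h in the incubator, then absorbance read at 570 nm. Data are mean ± SD.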

The test system of the next series is U-937. As to the kind of experiment: Antitumor activity against human U937 cells after 24 to 48 hrs by MTT assay. The class given is functional, cell-based. Summed up:
as §1

A further series relates to HT-29. Briefly: Antitumor activity against human HT-29 cells after 24 to 48 hrs by MTT assay. The class given is functional, cell-based. The procedure, abridged: as §1
The species entered for series [2] is Homo sapiens. Briefly: Inhibition of human topoisomerase 2-mediated relaxation of supercoiled pBR322 DNA relaxation at 5 uM after 6 mins by agarose gel electrophoresis. Summed up: (§3)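 Compound at 5 or 10 μM. Run 6 min at 37 °C and stopped with EDTA/SDS/glycerol dye. Products run on 1% agarose in 0.5× TBE at 4 V/cm for 1 h, stained with ethidium bromide, bands quantified.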

In another series the test system is SK-MEL-28. As to the kind of experiment: Antitumor activity against human SK-MEL-28 cells after 24 to 48 hrs by MTT assay. The class given is functional, cell-based. The procedure, abridged: as §1
For series [3], the system named is Caco-2. As to the kind of experiment: Antitumor activity against human differentiated Caco2 cells after 24 to 48 hrs by MTT assay. The class given is cell-based. Summed up:
as §1

The next series has as its system SW-620. Briefly: Antitumor activity against human SW620 cells after 24 to 48 hrs by MTT assay. The class given is functional, cell-based. Summed up: as §1
The species named for series [4] is Homo sapiens. Briefly: Inhibition of human topoisomerase 2-mediated relaxation of supercoiled pBR322 DNA relaxation at 0.04 to 0.92 uM after 6 mins by agarose gel electrophoresis.
In another series the test system is SNB-19. Briefly: Antitumor activity against human SNB19 cells after 24 to 48 hrs by MTT assay. The class given is functional, cell-based. The procedure, abridged: as §1
In a further series the test system is SF-295. As to the kind of experiment: Antitumor activity against human SF295 cells after 24 to 48 hrs by MTT assay. It is filed as functional, cell-based. Summed up:
as §1

The species named for series [5] is Homo sapiens. As to the kind of experiment: Inhibition of human topoisomerase 2-mediated relaxation of supercoiled pBR322 DNA relaxation at 10 uM after 6 mins by agarose gel electrophoresis. The procedure, abridged: as §3
In series [6] the test system is Caco-2. Briefly: Antitumor activity against human undifferentiated Caco2 cells after 24 to 48 hrs by MTT assay. The class given is functional, cell-based. Summed up: as §1
Series [7] relates to Caco-2. Briefly: […] of cell differentiation in human Caco2 cells assessed as increase in ALP activity at 10 uM after 48 hrs. The class given is functional. Details: scale not given: the % may be the effect or the level left. Summed up: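 Caco-2 cells cultured 48 h with 0, 1, 5 or 10 μM compound. Attached and floating cells washed and lysed in 0.25% sodium deoxycholate. ALP activity measured with a diagnostic ALP reagent and protein by Bradford microassay. Activity expressed as units per mg protein, as a differentiation marker.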

Series [8] deals with Nucleic Acid. Briefly: Binding affinity to poly(dG-dC).poly(dG-dC) DNA assessed as compound/DNA complex formation at 1 mM by WaterLOGSY NMR spectrophotometric analysis. The class given is nucleic-acid assay. The procedure, abridged: (§4)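 Ligand at 1.0 mM with poly(dG-dC)·poly(dG-dC) at 50 μM (as phosphate groups), a 20:1 ligand excess, in H2O/D2O 9:1 with 100 mM phosphate-buffered saline, pH 7.1. Water suppressed by DPFGSE. STD effects taken relative to a reference spectrum with off-resonance saturation at δ −16 ppm, 2 s saturation, typically 512 scans. WaterLOGSY spectra recorded with and without DNA.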

For the next series, the system named is MDA-MB-435. As to the kind of experiment: Antitumor activity against human MDA-MB-435 cells after 24 to 48 hrs by MTT assay. It is filed as functional, cell-based. The procedure, abridged:
(§5)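 MTT read-out. Cells grown at 37 °C in DMEM with 10 mM glucose, 10% fetal calf serum, penicillin/streptomycin and 2 mmol/L glutamine. Seeded at 10^5 cells per well and left 24 h to attach, then compound added over a range of concentrations and cells grown 24 or 48 h. MTT at 1 mg/mL for 2 h at 37 °C in the dark, formazan dissolved in DMSO, OD read at 550 nm.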

In series [9] the test system is Caco-2. Briefly: Cell cycle arrest in human Caco2 cells assessed as accumulation at G2/M phase at 1 uM after 48 hrs by propidium iodide staining based flow cytometric analysis (reference value: 21%). The class given is functional. Background: Flow cytometry measures light scatter and fluorescence of single cells or particles in a stream.
In series [10] the test system is MCF7. Briefly: Cytotoxicity against human MCF7 cells. It is filed as functional, cell-based. The procedure, abridged:
as §1

For series [11], the species on record is Homo sapiens. Briefly: Inhibition of human topoisomerase 2-mediated relaxation of supercoiled pBR322 DNA relaxation after 6 mins by agarose gel electrophoresis.
In series [12] the test system is Nucleic Acid. Briefly: Binding affinity to DNA assessed as binding mode index by measuring aromatic signals by DF-STD spectrophotometric analysis. The class given is nucleic-acid assay. The procedure, abridged:
(§6)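 DF-STD NMR on poly(dG-dC)·poly(dG-dC) in H2O/D2O 9:1 with 100 mM phosphate-buffered saline, pH 7.1. Ligand 1.0 mM; DNA 50 μM as phosphate (20:1 ligand excess). Saturation is centred on the aromatic or low-field aliphatic region for 2 s, with a reference off-resonance at δ −16 ppm and 512 scans. The binding mode index is the relative response of ligand protons to base versus sugar/backbone saturation.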

For series [13], the system named is MCF7. Briefly: Drug uptake in human MCF7 cells assessed as nuclear localization at 50 nM after 30 mins by confocal microscopic analysis. The class given is ADME, cell-based. Conditions: mcf7, 0.5 h, 0.05 µM. Summed up:
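Imaging in MCF-7 cells by confocal microscopy with 50 nM labeled compound. Cells fixed in paraformaldehyde for 30 min at 4 °C, permeabilized with Triton X-100 for 30 min at 4 °C, and nuclei stained with Hoechst 33342. Images taken with a 63× oil objective.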

The subject of series [14] is Caco-2. Briefly: Increase in Hsp27 protein expression in human Caco2 cells at 5 uM after 48 hrs by Western blot analysis. It is filed as functional, cell-based. Summed up: (§7)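 Caco-2 cells treated for 48 h (1 or 5 μM for Hsp27; 1 μM for cyclin A). Lysed in ice-cold 50 mM Tris, 150 mM NaCl, 10 mM EDTA, 1% Triton with protease inhibitors. Equal protein run on 8–12% SDS-PAGE and transferred to nitrocellulose. Primary antibody overnight in TBS/Tween/1% milk, then HRP secondary; bands detected by ECL.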

Series [15] has as its system Caco-2. Briefly: Selectivity index, ratio IC50 for undifferentiated human Caco2 cells to IC50 for differentiated human Caco2 cells. The class given is functional. The procedure, abridged: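 Ratio of MTT IC50 in undifferentiated to differentiated Caco-2 cells. MTT conditions: 24 or 48 h exposure, formazan dissolved in DMSO, read at 550 nm, IC50 by regression, triplicate.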

Series [16] can be described thus: Antitumor activity against human IGROV cells after 24 to 48 hrs by MTT assay. The class given is functional, cell-based. The procedure, abridged:
as §5

Series [17] deals with Caco-2. Briefly: Cell cycle arrest in human Caco2 cells assessed as accumulation at G1 phase at 1 uM after 48 hrs by propidium iodide staining based flow cytometric analysis (reference value: 42%). The class given is functional.
The test system of series [18] is Caco-2. As to the kind of experiment: Induction of cyclin A expression in human Caco2 cells at 1 uM after 48 hrs by Western blot analysis. It is filed as functional. Summed up: as §7
Series [19] concerns Nucleic Acid. As to the kind of experiment: Binding affinity to poly(dG-dC).poly(dG-dC) DNA assessed as compound/DNA complex formation at 1 mM by STD NMR spectrophotometric analysis. It is filed as nucleic-acid assay. Summed up:
as §4

Series [20] relates to Nucleic Acid. As to the kind of experiment: Binding affinity to DNA assessed as binding mode index by measuring aliphatic signals by DF-STD spectrophotometric analysis. It is filed as nucleic-acid assay. The procedure, abridged: as §6
A short description of series [21]: Cardiotoxicity in rat H9c2 cells assessed as cell viability at 1 uM up to 120 hrs by MTT assay. The class given is toxicity, cell-based. Conditions: read-out: Activity. The procedure, abridged:
as §2

The subject of series [22] is Caco-2. Briefly: Cell cycle arrest in human Caco2 cells assessed as accumulation at S phase at 1 uM after 48 hrs by propidium iodide staining based flow cytometric analysis (reference value: 36%). The class given is functional.
Series [23] concerns Caco-2. Briefly: Increase in Hsp27 protein expression in human Caco2 cells at 1 uM after 48 hrs by Western blot analysis. The class given is functional, cell-based. Summed up:
as §7

We go through two molecules from ChEMBL document CHEMBL1799973, “Design, synthesis, and cytotoxic evaluation of acyl derivatives of 3-aminonaphtho[2,3-b]thiophene-4,9-dione, a quinone-based system” (J Med Chem, 2011).

Active and inactive are the calls of the source. No cut-off for these calls is given here.

Broadly, the IC50 is the concentration needed to halve the response being measured.

As to `COc1cccc2c1C(=O)c1c(O)c3c(c(O)c1C2=O)C[C@@](O)(C(=O)CO)C[C@@H]3O[C@H]1C[C@H](N)[C@H](O)[C@H](C)O1` [DOXORUBICIN], the 50% inhibitory concentration (IC50) in series [1] is 1.13 µM; with COLO 205, 1.5 µM; with U-937, 0.93 µM; with HT-29 it was 1.1 µM; in the series on SK-MEL-28 it was 0.6 µM; in the series on Caco-2 [3], 0.6 µM. Further, the IC50 in the series on SW-620 is 0.12 µM; in the series on SNB-19, 0.8 µM; with SF-295, 4.4 µM; with Caco-2 [6], 6.7 µM. Moreover, the Activity entry in the series on H9c2 is listed as “Toxic”. Further, the inhibition entry in the series listed under Homo sapiens [2], in the series filed under Homo sapiens [4] and in the series listed under Homo sapiens [5] was “Active” throughout.

For the molecule `CCN(CC)CCC(=O)Nc1csc2c1C(=O)c1ccccc1C2=O.Cl`, the Activity is more than 180% in the series with Caco-2 [7]; 28% in the series with Caco-2 [9]; 1.35 in the series with Nucleic Acid [12]; 29% with Caco-2 [17]; 0.86 with Nucleic Acid [20]; 41% in the series with Caco-2 [22]. Also, the IC50 in [1] came out at 2.5 µM; in the series with COLO 205, 0.9 µM; in the series with MDA-MB-435 it was 0.5 µM; in the series on MCF7 [10], 0.5 µM; with U-937, 1.1 µM; in the series on HT-29, 0.8 µM. Further, the IC50 with SK-MEL-28 was 0.6 µM; with Caco-2 [3] it was 4.1 µM; in the series on SW-620, 1.5 µM; in [16], 2.5 µM; in the series on SNB-19, 0.7 µM; in the series on SF-295 it was 0.6 µM. For the same molecule, the half-inhibitory concentration (IC50) in the series on Caco-2 [6] was determined as 1 µM. The outcome in the series on Nucleic Acid [8], in the series on Nucleic Acid [19] and in the series with Caco-2 [23] was Active. Moreover, the inhibition entry in the series filed under Homo sapiens [11] was “Dose-dependent effect”. For the same molecule, in the series with MCF7 [13], the Drug uptake result is on record as “Active”. In addition, the result with Caco-2 [14] and with Caco-2 [18] was inactive. Further, the “Ratio IC50” value in the series on Caco-2 [15] is 0.25. Besides, in series [21], the viability at 120 h, 1 µM amounted to 74%.
